# Measured values as given in ChEMBL document CHEMBL1122701, “Antiestrogens. 2. Structure-activity studies in a series of 3-aroyl-2-arylbenzo[b]thiophene derivatives leading to [6-hydroxy-2-(4-hydroxyphenyl)benzo[b]thien-3-yl] [4-[2-(1-piperidinyl)ethoxy]-phenyl]methanone hydrochloride (LY156758), a remarkably effective estrogen antagonist with only minimal …” (1984).
# Several values for one entry are separate records, joined by “and”; a condition that tells them apart may be missing. Equal entries are not always repeated.
# Experiments:
# [1] = species: Rattus norvegicus; assay: The compound was tested for anti-uterotrophic activity in immature rats(Dosage 100 ug); format: functional
# Method in brief: (§1)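 Holtzman rats, immature (19-20 days, 40-45 g), in groups of six. Each rat received estradiol 1 µg/day sc in corn oil plus compound sc in corn oil as a daily per-rat dose, for 3 days. Rats killed on day 4. Inhibition of estradiol-driven uterine wet weight (weighed to 0.1 mg).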
# [2] = species: Rattus norvegicus; assay: The compound was tested for uterotropic activity in immature rats(Dosage 100 ug); format: functional
# Method in brief: (§2)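 Holtzman rats, immature (19-20 days, 40-45 g), in groups of six. Compound given subcutaneously in corn oil as a daily per-rat dose for 3 days. Rats killed on day 4 and uterine wet weight recorded to the nearest 0.1 mg.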
# [3] = species: Rattus norvegicus; assay: The compound was tested for anti-uterotrophic activity in immature rats(Dosage 10 microg); format: functional; method in brief: as §1
# [4] = species: Rattus norvegicus; assay: The compound was tested for anti-uterotrophic activity in immature rats(Dosage 1000 ug); format: functional; method in brief: as §1
# [5] = species: Rattus norvegicus; assay: The compound was tested for uterotropic activity in immature rats(Dosage 10 ug); format: functional; method in brief: as §2
# [6] = species: Rattus norvegicus; assay: The compound was tested for uterotropic activity in immature rats(Dosage 1000 ug); format: functional; method in brief: as §2
# [7] = species: Rattus norvegicus; assay: The compound was tested for uterotropic activity in immature rats(Dosage 1 ug); format: functional; method in brief: as §2
# [8] = species: Rattus norvegicus; assay: The compound was tested for anti-uterotrophic activity in immature rats(Dosage 1 ug); format: functional; method in brief: as §1
# [9] = test system: Rattus norvegicus; assay: The compound was tested for serum prolactin level in rats at 1 mg/kg dose after peroral administration; format: functional, organism-based; parameters: dose 1 mg/kg
# [10] = test system: Rattus norvegicus; assay: The compound was tested for serum prolactin level in rats at 10 mg/kg dose after peroral administration; format: functional, organism-based; parameters: dose 10 mg/kg
# [11] = test system: Rattus norvegicus; assay: The compound was tested for serum prolactin level in rats at 1 mg/kg dose after peroral administration exp1; format: functional, organism-based; parameters: dose 1 mg/kg
# [12] = test system: Rattus norvegicus; assay: The compound was tested for serum LH level in rats at 1 mg/kg dose after peroral administration; format: functional, organism-based; parameters: dose 1 mg/kg
# [13] = species: Rattus norvegicus; assay: The compound was tested for uterotropic activity in immature rats(Dosage 0.1 ug); format: functional; method in brief: as §2
# [14] = test system: Rattus norvegicus; assay: The compound was tested for no of tumors with complete remission at 1 mg/kg dose after peroral administration (experiment-I); format: functional; details: route oral
# Method in brief: (§3)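 DMBA-induced mammary tumors in female Sprague-Dawley rats. Compound given orally twice daily in PEG-400:water (1:1) for 21 days; controls received vehicle alone. Tumors measured by caliper at start and weekly; area is largest × smallest diameter. Tumors scored as complete or partial remission, no change or progression. Mean ± SE.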
# [15] = test system: Rattus norvegicus; assay: The compound was tested for the % change of tumor area at 1 mg/kg dose after peroral administration (experiment-I); format: functional; details: route oral; method in brief: as §3
# [16] = test system: Rattus norvegicus; assay: The compound was tested for the no of tumors at 1 mg/kg dose start of the experiment after peroral administration (experiment-I); format: functional; details: route oral; method in brief: as §3
# [17] = test system: Rattus norvegicus; assay: The compound was tested for no of tumors with complete remission at 10 mg/kg dose after peroral administration (experiment-I); format: functional; details: route oral; method in brief: as §3
# [18] = test system: Rattus norvegicus; assay: The compound was tested for no of tumors without change at 10 mg/kg dose after peroral administration (experiment-I); format: functional; details: route oral; method in brief: as §3
# [19] = test system: Rattus norvegicus; assay: The compound was tested for the no of tumors at 10 mg/kg dose start of the experiment after peroral administration (experiment-2); format: functional; details: route oral; method in brief: as §3
# [20] = test system: Rattus norvegicus; assay: The compound was tested for the % change of tumor area at 10 mg/kg dose after peroral administration (experiment-2); details: route oral
# [21] = test system: Rattus norvegicus; assay: The compound was tested for no of tumors with partial remission at 10 mg/kg dose after peroral administration (experiment-2); format: functional; details: route oral; method in brief: as §3
# [22] = test system: Rattus norvegicus; assay: The compound was tested for the no of tumors at 10 mg/kg dose finish of the experiment after peroral administration (experiment-2); format: functional; details: route oral; method in brief: as §3
# [23] = test system: Rattus norvegicus; assay: The compound was tested for the growth of mammary tumors in rats at 1 mg/kg dose after peroral administration at the end of the exp-1; format: functional; details: route oral; method in brief: as §3
# [24] = test system: Rattus norvegicus; assay: The compound was tested for no of tumors with complete remission at 10 mg/kg dose after peroral administration (experiment-2); format: functional; details: route oral; method in brief: as §3
# [25] = test system: Rattus norvegicus; assay: The compound was tested for the progression of no of tumors at 1 mg/kg dose after peroral administration (experiment-I); format: functional; details: route oral; method in brief: as §3
# [26] = test system: Rattus norvegicus; assay: The compound was tested for the no of tumors at 10 mg/kg dose finish of the experiment after peroral administration (experiment-I); format: functional; details: route oral; method in brief: as §3
# [27] = test system: Rattus norvegicus; assay: The compound was tested for no of tumors with partial remission at 10 mg/kg dose after peroral administration (experiment-I); format: functional; details: route oral; method in brief: as §3
# [28] = test system: Rattus norvegicus; assay: The compound was tested for no of tumors without change at 1 mg/kg dose after peroral administration (experiment-I); format: functional; details: route oral; method in brief: as §3
# [29] = test system: Rattus norvegicus; assay: The compound was tested for the progression of no of tumors at 10 mg/kg dose after peroral administration (experiment-2); format: functional; details: route oral; method in brief: as §3
# [30] = test system: Rattus norvegicus; assay: The compound was tested for no of tumors with partial remission at 1 mg/kg dose after peroral administration (experiment-I); format: functional; details: route oral; method in brief: as §3
# [31] = test system: Rattus norvegicus; assay: The compound was tested for the progression of no of tumors at 10 mg/kg dose after peroral administration (experiment-I); format: functional; details: route oral; method in brief: as §3
# [32] = test system: Rattus norvegicus; assay: The compound was tested for the no of tumors at 10 mg/kg dose start of the experiment after peroral administration (experiment-I); format: functional; details: route oral; method in brief: as §3
# [33] = test system: Rattus norvegicus; assay: The compound was tested for the no of tumors at 1 mg/kg dose finish of the experiment after peroral administration (experiment-I); format: functional; details: route oral; method in brief: as §3
# [34] = test system: Rattus norvegicus; assay: The compound was tested for no of tumors without change at 10 mg/kg dose after peroral administration (experiment-2); format: functional; details: route oral; method in brief: as §3
# [35] = test system: Rattus norvegicus; assay: The compound was tested for the growth of tumors at 10 mg/kg dose finish of the experiment after peroral administration (experiment-2); format: functional; details: route oral; method in brief: as §3
# [36] = test system: Rattus norvegicus; assay: The compound was tested for the growth of mammary tumors in rats at 10 mg/kg dose after peroral administration at the end of the exp-2; format: functional; details: route oral; method in brief: as §3
# [37] = test system: Rattus norvegicus; assay: The compound was tested for the growth of tumors at 10 mg/kg dose start of the experiment after peroral administration (experiment-2); format: functional; details: route oral; method in brief: as §3
smiles,measurement,setting,value
CC(C)N(CCOc1ccc(C(=O)c2c(-c3ccc(O)cc3)sc3cc(O)ccc23)cc1)C(C)C,Mean uterine weight,[1],69.5 mg
same,Mean uterine weight,[2],62.1 mg
same,Mean uterine weight,[3],58.7 mg
same,Mean uterine weight,[4],70.2 mg
same,Mean uterine weight,[5],50 mg
same,Mean uterine weight,[6],60.4 mg
same,Mean uterine weight,[7],37.3 mg
same,Mean uterine weight,[8],60.1 mg
CCN(CC)CCOc1ccc(C(=O)c2c(-c3ccc(O)cc3)sc3cc(O)ccc23)cc1,Mean uterine weight,[1],66.4 mg
same,Mean uterine weight,[2],67.6 mg
same,Mean uterine weight,[3],61.3 mg
same,Mean uterine weight,[4],66 mg
same,Mean uterine weight,[5],53.6 mg
same,Mean uterine weight,[6],66.5 mg
same,Mean uterine weight,[7],45.4 mg
same,Mean uterine weight,[8],56.2 mg
O=C(c1ccc(OCCN2CCCCCC2)cc1)c1c(-c2ccc(O)cc2)sc2cc(O)ccc12,Mean uterine weight,[1],39.7 mg
same,Mean uterine weight,[2],43.9 mg
same,Mean uterine weight,[3],52.7 mg
same,Mean uterine weight,[4],36.7 mg
same,Mean uterine weight,[5],46.6 mg
same,Mean uterine weight,[6],40.1 mg
same,Mean uterine weight,[7],52.7 mg
same,Mean uterine weight,[8],56.3 mg
CN(C)CCOc1ccc(C(=O)c2c(-c3ccc(O)cc3)sc3cc(O)ccc23)cc1,Mean uterine weight,[1],64.7 mg
same,Mean uterine weight,[2],66 mg
same,Mean uterine weight,[3],54.3 mg
same,Mean uterine weight,[4],70.8 mg
same,Mean uterine weight,[5],55 mg
same,Mean uterine weight,[6],71.5 mg
same,Mean uterine weight,[7],44.6 mg
same,Mean uterine weight,[8],54.7 mg
O=C(c1ccc(OCCN2CCCCC2)cc1)c1c(-c2ccc(O)cc2)sc2cc(O)ccc12,Serum prolactin level,[9],7.24e-05 mg/mL
same,Serum prolactin level,[10],0.000711 mg/mL
same,Serum prolactin level,[11],0.000204 mg/mL
same,Serum LH level,[12],3.08e-05 mg/mL and 2.77e-05 mg/mL
C[C@]12CC[C@@H]3c4ccc(O)cc4CC[C@H]3[C@@H]1CC[C@@H]2O [ESTRADIOL],Mean uterine weight,[13],82.3 mg
O=C(c1ccc(OCCN2CCCC2)cc1)c1c(-c2ccc(O)cc2)sc2cc(O)ccc12 [LY-117018],Mean uterine weight,[1],42.7 mg
same,Mean uterine weight,[2],43.9 mg
same,Mean uterine weight,[3],44.5 mg
same,Mean uterine weight,[4],36.1 mg
same,Mean uterine weight,[5],46.6 mg
same,Mean uterine weight,[6],40.7 mg
same,Mean uterine weight,[7],55.1 mg
same,Mean uterine weight,[8],61.7 mg
Cl.O=C(c1ccc(OCCN2CCCCC2)cc1)c1c(-c2ccc(O)cc2)sc2cc(O)ccc12 [RALOXIFENE HYDROCHLORIDE],No. of tumours,[14],1
same,% change tumor area,[15],132% and 378%
same,No. of tumours,[16],9
same,No. of tumours,[17],1
same,No. of tumours,[18],2
same,No. of tumours,[19],9
same,% change tumor area,[20],417%
same,No. of tumours,[21],2
same,No. of tumours,[22],5
same,Tumor area,[23],33.3 mm**2 and <77.3 mm**2
same,No. of tumours,[24],4
same,No. of tumours,[25],2
same,No. of tumours,[26],13
same,No. of tumours,[27],2
same,No. of tumours,[28],4
same,No. of tumours,[29],2
same,No. of tumours,[30],2
same,No. of tumours,[31],4
same,No. of tumours,[32],9
same,No. of tumours,[33],9
same,No. of tumours,[34],1
O=C(c1ccc(OCCN2CCCCC2)cc1)c1c(-c2ccc(O)cc2)sc2cc(O)ccc12 [RALOXIFENE],Mean uterine weight,[1],32.5 mg
same,Mean uterine weight,[2],42.7 mg
same,Mean uterine weight,[3],36.7 mg
same,Mean uterine weight,[4],28.9 mg
same,Mean uterine weight,[5],42.2 mg
same,Mean uterine weight,[6],35.4 mg
same,Mean uterine weight,[7],48.6 mg
same,Mean uterine weight,[8],48.7 mg
CC/C(=C(\c1ccccc1)c1ccc(OCCN(C)C)cc1)c1ccccc1 [TAMOXIFEN],Mean uterine weight,[1],72.1 mg
same,Mean uterine weight,[2],65.6 mg
same,Mean uterine weight,[3],62.1 mg
same,Mean uterine weight,[4],74.1 mg
same,Mean uterine weight,[5],64.8 mg
same,No. of tumours,[35],7
same,% change tumor area,[20],7
same,Tumor area,[36],43.4 mm**2 and <46.4 mm**2
same,No. of tumours,[21],3
same,No. of tumours,[24],3
same,Mean uterine weight,[6],70.1 mg
same,Serum prolactin level,[10],0.000126 mg/mL
same,Mean uterine weight,[7],38.9 mg
same,No. of tumours,[29],3
same,Mean uterine weight,[8],64.1 mg
same,No. of tumours,[37],11
same,No. of tumours,[34],2
